mABHD4 FP = inhibits mouse alpha/beta hydrolase domain 4; Q8VD66; purified mABHD4, FP-Rh probe fluorescence polarization; inhibition, % at 8.92 µM; 370,000 tested, 0.54% active; AID 720543;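 active = inhibition exceeding the mean over every tested compound plus 3 SD, cut at about 30% in these data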
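Test system: mouse ABHD4 enzyme, wild type. Reagent: FP-Rh fluorescent activity-based probe, added after compound pre-incubation. Timing: pre-incubation 45 min, probe exposure 60 min, at 25 °C. Technique: FP readout, ex 525 nm / em 598 nm. Benchmarks: high control S159A mutant with DMSO, low control median of compound wells.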
DDE Tn6 FP inh = DD(E)-Tn6 binding inhibition, primary FP screen; Fibrin DD(E) TRITC-Tn6 fluorescence polarization displacement; AID 720509; inhibition, % at 8.3 µM; P02675; 370,000 tested, 0.21% active;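 active = inhibition above a per-campaign cutoff: mean of compounds within control limits plus 3 SD, cut at about 15% in these data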
TCR CD3 inh = blocks the human TCR-CD3 interaction. TAMRA-labeled TCR probe fluorescence, biochemical. inhibition, % at 9.4 µM. 360,000 tested, 0.37% active. AID 651800; in the data active = inhibition above about 19%;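 note: recombinant mutant TCR 2C K166C tagged with TAMRA read by polarization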
SIAE inh = inhibitors of human sialic acid acetylesterase SIAE; AID 1053197; inhibition, % at 9.66 µM; SIAE FP-Rh probe binding, fluorescence polarization; 370,000 tested, 0.69% active;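 active = inhibition above a cutoff: mean of compounds within the control limits plus 3 SD of those, cut at about 17% in these data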
HTRA1 inhibitor = blocks human HTRA1 serine peptidase; Q92743; recombinant HTRA1, FP-rhodamine activity-based probe, fluorescence polarization; inhibition, % at 5.96 µM; 340,000 tested, 0.5% active; in the data active = inhibition above about 36%
Target sequence (Q92743 whole entry, looked up): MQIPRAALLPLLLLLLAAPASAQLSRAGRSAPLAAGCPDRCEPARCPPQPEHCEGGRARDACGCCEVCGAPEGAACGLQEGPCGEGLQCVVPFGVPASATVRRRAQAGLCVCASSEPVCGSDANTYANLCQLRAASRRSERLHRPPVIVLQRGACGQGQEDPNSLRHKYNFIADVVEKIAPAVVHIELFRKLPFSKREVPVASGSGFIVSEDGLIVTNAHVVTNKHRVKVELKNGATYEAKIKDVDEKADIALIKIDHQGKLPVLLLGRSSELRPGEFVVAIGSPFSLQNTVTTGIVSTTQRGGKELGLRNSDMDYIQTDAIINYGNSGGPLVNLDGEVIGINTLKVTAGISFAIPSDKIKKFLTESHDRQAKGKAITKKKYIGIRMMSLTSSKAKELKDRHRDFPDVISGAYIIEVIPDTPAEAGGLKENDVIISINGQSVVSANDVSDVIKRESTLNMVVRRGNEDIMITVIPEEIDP
DDE Tn7 FP inh = disrupts Tn7 cyclic peptide binding to fibrin D-Dimer-E complex; inhibition, % at 8.3 µM; FP displacement of FITC-Tn7 peptide from fibrin DD(E); 0% = median of compound wells per plate; 370,000 tested, 0.13% active; P02675; AID 720508;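 active = inhibition above the mean of compounds falling within the control limits plus 3 SD of them, cut at about 14% in these data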
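system = human fibrin DD(E) protein | quantity = DD(E) 2 µM final | medium = Tris/NaCl/CaCl2 buffer, pH 7.8 | also added = labelled Tn7 tracer, 0.1 µM | compound dosing = single point at 8.3 µM | timing = compound with protein 10 min, then 3 h after probe, room temperature | signal = FP measurement | benchmarks = Aha-Tn7 high control | repeats = one replicate per compound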
DDE Tn6 FP ctr = counter-screen for inhibitors of Tn6 peptide binding to fibrin DD(E) | inhibition, % at 8.3 µM | TRITC-Tn6 fluorescence polarization displacement; 0% = median of compound wells, not DMSO | shares compounds with DDE Tn6 FP inh | 680 tested, 2% active;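 active = inhibition above the mean of test compounds lying between the control limits plus 3 SD of those, cut at about 14% in these data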
Tn6 DDE conf = DD(E)-Tn6 binding inhibition, FP confirmation; shares compounds with DDE Tn6 FP inh; FP displacement of TRITC-Tn6 peptide from DD(E); 0% = per-plate median of test wells; inhibition, % at 8.3 µM; 680 tested, 10% active;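 active = inhibition above the mean of compounds lying within the control limits plus 3 SD, cut at about 16% in these data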
Numbers stand for hits; n = inactive; x = no result shown. A selection: hits, their analogues and other compounds. The true share with any hit is near 1.8%.

SMILES | mABHD4 FP | DDE Tn6 FP inh | TCR CD3 inh | SIAE inh | HTRA1 inhibitor | DDE Tn7 FP inh | DDE Tn6 FP ctr | Tn6 DDE conf
CCOC(=O)NC(=O)CSc1nc(C)cc(C(F)(F)F)c1C#N | n | 15.4 | n | n | n | n | n | n
CCN(CC)CCN(C(=O)CCOc1ccccc1)c1nc2ccc(F)cc2s1 | n | 15.8 | n | n | n | n | n | n
CCN(CC)CCN(C(=O)c1ccc2ccccc2c1)c1nc2ccc(F)cc2s1 | n | n | n | n | n | n | x | x
COCCNC(=O)Cn1c(=O)n(Cc2ccc(C(=O)NCCc3ccc(OC)c(OC)c3)cc2)c(=O)c2ccccc21 | n | 16.9 | n | n | n | n | n | n
CCSc1nnc(NC(=O)CCNS(=O)(=O)c2ccccc2F)s1 | n | n | n | n | n | n | x | x
CCC(CC)C(=O)NCCc1ccc(OC)c(OC)c1 | n | n | n | n | n | n | x | x
COc1cccc(CN(C)CC(=O)NC(=O)NCc2ccco2)c1 | n | 17.8 | n | n | n | n | n | n
Cc1c(Cl)cccc1NC(=O)C1CC(=O)N(C2CCCC2)C1 (stereo not drawn) | n | n | n | n | n | n | x | x
O=C(N/N=C/c1cccnc1)C(=O)N1CCCCCC1 | n | 15.2 | n | n | n | n | n | n
COc1ccccc1-n1c(SCC(=O)NC2CCS(=O)(=O)C2)nc2ccccc2c1=O (stereo not drawn) | n | 15.5 | n | n | n | n | n | n
CN(Cc1cn(Cc2cccc(Cl)c2)nn1)C1CN(Cc2cn(Cc3cccc(Cl)c3)nn2)S(=O)(=O)C1 (stereo not drawn) | n | 15.9 | n | n | x | n | n | n
CCc1nc2ccc(C(=O)NCCOc3ccc(OC)cc3)cn2c1N(C)C(=O)C1CCCCC1 | n | 15.8 | n | n | x | n | n | n
COc1ccc(OCc2cc(C(=O)N3CCCC(OC)C3)no2)c2ccccc12 (stereo not drawn) | n | n | n | n | n | n | x | x
C=C(C(=O)c1ccccc1)C(NC(C)(C)C)c1ccccc1 (stereo not drawn) | n | n | n | n | n | n | x | x
COc1ccc(NCc2nnc(SCC(=O)NCc3ccco3)n2-c2ccccc2OC)cc1 | n | 17.3 | n | n | n | n | n | n
NS(=O)(=O)c1ccc(NS(=O)(=O)c2ccc(NC(=O)c3ccc(-c4ccccc4)cc3)cc2)cc1 | n | 32.3 | n | n | n | n | n | 17.4
Cc1ccc(CN2C(=O)[C@@H]3Cc4c([nH]c5ccccc45)C(C)(C)N3C2=O)cc1 | n | n | n | n | n | n | x | x
COc1ccccc1NS(=O)(=O)c1cccc(C(=O)N2CCN(C(=O)c3ccco3)CC2)c1 | n | 16.5 | n | n | n | n | n | n
Cc1ccc(C(=O)NCC(=O)OC(C)C(=O)NC2CCCc3ccccc32)cc1 (stereo not drawn) | n | 15.7 | n | n | n | n | n | n
O=C(Nc1nc2ccccc2[nH]1)C1CC1 | n | n | n | n | n | n | x | x
Cc1ccc(NC(=O)COC(=O)c2ccc(NC(=O)CC#N)cc2)cc1S(=O)(=O)N1CCOCC1 | n | 20.0 | n | n | n | n | n | n
Cc1cc(=O)oc2cc(OCC(=O)OCC(=O)Nc3ccccc3Br)ccc12 | n | n | n | n | n | n | x | x
COc1ccccc1NS(=O)(=O)c1cccc(NC(=O)Nc2ccc(Cl)cc2)c1 | n | 170.1 | n | n | n | n | n | 23.2
C[C@@]12C(C[C@H](O)[C@@]34C[C@@H](CCC13)[C@@H](CO)C4=O)[C@](C)(C(=O)O)CC[C@@H]2O (stereo partly drawn) | n | 21.4 | n | n | x | n | n | n
CCCCCCSc1cccc(-c2nc3cc(C)ccn3c2NC2CCCCC2)c1 | n | n | n | n | n | n | x | x
SMILES | mABHD4 FP | DDE Tn6 FP inh | TCR CD3 inh | SIAE inh | HTRA1 inhibitor | DDE Tn7 FP inh | DDE Tn6 FP ctr | Tn6 DDE conf
CC[C@]12c3[nH]c4ccc(Cl)cc4c3CCN1C(=O)[C@@H](CC(=O)NC(C)(C)C)C[C@@H]2C(=O)N1CCN(C(=O)c2ccco2)CC1 | n | 15.8 | n | n | n | n | n | n
COc1ccc(N2CCN(c3ncnc4c3cnn4-c3ccc(C)cc3C)CC2)cc1 | n | n | n | n | n | n | x | x
COC(=O)c1c[nH]c(=O)c2ccccc12 | n | 15.6 | n | n | n | n | n | n
O=C(C[C@H]1CC[C@H](NC(=O)C2CCOCC2)[C@@H](CO)O1)NCc1ccncc1 | n | n | n | n | x | n | x | x
N#C/C(=C\c1ccc2c(c1)OCCO2)C(=O)Nc1nccs1 | n | n | n | n | n | n | x | x
CCOC(=O)[C@@]12CN(C(=O)OC(C)(C)C)CC=C1N(Cc1ccc(OC)cc1)C(=O)[C@H]2CC(=O)NCc1cccc2ccccc12 | n | n | x | n | x | n | x | x
C#CCNC(=O)C[C@@H]1C[C@@]2(C(=O)OC)CCCCC=C2N(Cc2ccc3c(c2)OCO3)C1=O | n | n | n | n | x | n | x | x
COc1cc(OC)c(OC)cc1/C=N/NC(=O)CCc1c(C)n[nH]c1C | n | 16.2 | n | n | n | n | n | n
COC(=O)CSc1nc(C)cc(C(F)(F)F)c1C#N | n | n | n | n | n | n | x | x
O=C(COC(=O)c1ccc(Br)o1)Nc1ncc([N+](=O)[O-])s1 | n | n | n | n | n | n | x | x
COc1cc(C(=O)NCC(=O)N/N=C/c2ccco2)cc(OC)c1OC | n | 26.8 | n | n | n | n | n | n
NS(=O)(=O)c1ccc(NC(=O)c2ccc(-c3ccccc3)cc2)cc1 | n | n | n | n | x | n | x | x
CC(=O)Nc1ccc(S(=O)(=O)Nc2cccc3[nH]ncc23)cc1 | n | n | n | n | n | n | x | x
O=C(COc1cc2oc(=O)cc(-c3ccccc3)c2cc1Cl)NCC1CCC(C(=O)O)CC1 (stereo not drawn) | n | n | n | n | n | n | x | x
CC(COc1cccc([N+](=O)[O-])c1)CN1CCC(C(O)(c2ccccc2)c2ccccc2)CC1 (stereo not drawn) | n | n | x | n | x | n | x | x
COc1ccc(-c2nc(-c3ccccc3)c(-c3cc([N+](=O)[O-])ccc3C)[nH]2)cc1OC | n | n | n | n | n | n | x | x
Cn1cccc1C(=O)NC(=O)COC(=O)CCNS(=O)(=O)c1ccc(Cl)cc1 | n | 15.9 | n | n | n | n | n | n
COC(=O)c1cc(Br)c(=O)n(CCN2CCCC2)c1 | n | 16.8 | n | n | n | n | n | n

Source: PubChem BioAssay (The Scripps Research Institute Molecular Screening Center)
